For one assay, the system named is MDA-MB-231. The assay can be described thus: Cytotoxicity against human MDA-MB-231 cells after 2 days. Format: functional. An outline of the steps:
(§1)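 Cells grown per supplier's instructions, seeded at 2-4 × 10^4 per well and incubated overnight in medium with 10% FBS, 5% CO2, 37 °C. Day 2: medium replaced with graded compound concentrations from DMSO stock (20 mM). Day 4: CCK-8 added for 4 h, absorbance read at 450 nm. Three experiments, each in triplicate, mean ± S.D.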

The test system of another assay is HL-60. Nature of the assay: Cytotoxicity against human HL60 cells after 2 days. As to conditions: HL-60, 48 h. Format: functional, cell-based. In short, it runs like this:
as §1

Another assay deals with HCT-15. The assay can be described thus: Cytotoxicity against human HCT15 cells after 2 days. Format: functional, cell-based. To be noted: HCT-15, 48 h. In short, it runs like this:
as §1

The subject of a further assay is DU-145. The assay can be described thus: Cytotoxicity against human DU145 cells after 2 days. Format: functional, cell-based. To be noted: DU-145, 48 h. An outline of the steps: as §1
A further assay relates to HeLa. The assay can be described thus: Cytotoxicity against human HeLa cells after 2 days. Format: functional, cell-based. To be noted: 48 h. An outline of the steps: as §1
Assay [1] has as its target DNA topoisomerase 2-alpha (Homo sapiens) (UniProt P11388). The assay can be described thus: Inhibition of human DNA topoisomerase 2 alpha assessed as inhibition of supercoiled pBR322 DNA relaxation at 100 uM after 30 mins by gel electrophoresis. In short, it runs like this: (§2)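 200 ng supercoiled pBR322 with 1 unit human topo IIα, incubated 30 min at 30 °C in 10 mM Tris-HCl pH 7.9, 50 mM NaCl, 5 mM MgCl2, 1 mM EDTA, 1 mM ATP, BSA. Stopped with EDTA. Run on 1% agarose in TAE at 25 V for 4 h, stained with ethidium bromide, supercoiled band quantified under UV. Three experiments in triplicate.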

Assay [2] has as its target T1, DNA topoisomerase 1 (Homo sapiens) (UniProt P11387).
T1 sequence (whole entry): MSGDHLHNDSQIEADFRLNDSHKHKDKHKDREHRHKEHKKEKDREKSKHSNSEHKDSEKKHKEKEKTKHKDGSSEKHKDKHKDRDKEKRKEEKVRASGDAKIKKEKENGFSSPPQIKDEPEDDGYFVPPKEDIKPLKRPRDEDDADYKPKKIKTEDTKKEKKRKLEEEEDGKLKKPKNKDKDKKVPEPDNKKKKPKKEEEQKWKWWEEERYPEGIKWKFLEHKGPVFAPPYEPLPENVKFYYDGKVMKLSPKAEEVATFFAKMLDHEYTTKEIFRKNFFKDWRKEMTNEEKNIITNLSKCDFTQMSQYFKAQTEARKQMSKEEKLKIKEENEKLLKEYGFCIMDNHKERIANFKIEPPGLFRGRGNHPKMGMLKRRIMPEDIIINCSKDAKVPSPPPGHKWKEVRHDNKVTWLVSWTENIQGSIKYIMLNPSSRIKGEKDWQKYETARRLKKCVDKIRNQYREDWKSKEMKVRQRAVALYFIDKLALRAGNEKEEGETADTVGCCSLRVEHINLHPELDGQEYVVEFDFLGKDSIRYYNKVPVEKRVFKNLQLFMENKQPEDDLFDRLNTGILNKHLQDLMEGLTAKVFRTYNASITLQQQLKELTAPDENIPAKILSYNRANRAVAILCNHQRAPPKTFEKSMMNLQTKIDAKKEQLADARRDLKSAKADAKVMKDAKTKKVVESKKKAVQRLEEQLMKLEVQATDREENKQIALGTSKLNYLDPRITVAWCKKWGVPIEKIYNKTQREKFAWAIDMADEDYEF
The assay can be described thus: Inhibition of human recombinant DNA topoisomerase 1 assessed as inhibition of supercoiled pBR322 DNA relaxation at 100 uM after 30 mins by gel electrophoresis. An outline of the steps: (§3)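 100 ng pBR322 with 0.4 units recombinant human topo I, incubated 30 min at 37 °C in 10 mM Tris-HCl pH 7.9, 150 mM NaCl, 0.1% BSA, 1 mM spermidine, 5% glycerol. Stopped with sarcosyl stop solution. Run on 1% agarose in TAE at 15 V for 7 h, stained with ethidium bromide, bands quantified under UV. Three experiments in triplicate.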

The target of assay [3] is T1, DNA topoisomerase 1 (Homo sapiens). Nature of the assay: Inhibition of human recombinant DNA topoisomerase 1 assessed as inhibition of supercoiled pBR322 DNA relaxation at 20 uM after 30 mins by gel electrophoresis. An outline of the steps:
as §3

For assay [4], the target named is DNA topoisomerase 2-alpha (Homo sapiens) (UniProt P11388). Nature of the assay: Inhibition of human DNA topoisomerase 2 alpha assessed as inhibition of supercoiled pBR322 DNA relaxation at 20 uM after 30 mins by gel electrophoresis. An outline of the steps:
as §2

From ChEMBL document CHEMBL1806416, “Synthesis of 2,4-diaryl chromenopyridines and evaluation of their topoisomerase I and II inhibitory activity, cytotoxicity, and structure-activity relationship” (Eur J Med Chem, 2011) come the findings set out here.

By IC50 is commonly meant the concentration that gives 50% inhibition. Lower therefore signals greater potency in that assay. As usually defined, the inhibition is the drop in the measured response relative to a control, in per cent.

Sequence of DNA topoisomerase 2-alpha (Homo sapiens) (P11388 whole entry): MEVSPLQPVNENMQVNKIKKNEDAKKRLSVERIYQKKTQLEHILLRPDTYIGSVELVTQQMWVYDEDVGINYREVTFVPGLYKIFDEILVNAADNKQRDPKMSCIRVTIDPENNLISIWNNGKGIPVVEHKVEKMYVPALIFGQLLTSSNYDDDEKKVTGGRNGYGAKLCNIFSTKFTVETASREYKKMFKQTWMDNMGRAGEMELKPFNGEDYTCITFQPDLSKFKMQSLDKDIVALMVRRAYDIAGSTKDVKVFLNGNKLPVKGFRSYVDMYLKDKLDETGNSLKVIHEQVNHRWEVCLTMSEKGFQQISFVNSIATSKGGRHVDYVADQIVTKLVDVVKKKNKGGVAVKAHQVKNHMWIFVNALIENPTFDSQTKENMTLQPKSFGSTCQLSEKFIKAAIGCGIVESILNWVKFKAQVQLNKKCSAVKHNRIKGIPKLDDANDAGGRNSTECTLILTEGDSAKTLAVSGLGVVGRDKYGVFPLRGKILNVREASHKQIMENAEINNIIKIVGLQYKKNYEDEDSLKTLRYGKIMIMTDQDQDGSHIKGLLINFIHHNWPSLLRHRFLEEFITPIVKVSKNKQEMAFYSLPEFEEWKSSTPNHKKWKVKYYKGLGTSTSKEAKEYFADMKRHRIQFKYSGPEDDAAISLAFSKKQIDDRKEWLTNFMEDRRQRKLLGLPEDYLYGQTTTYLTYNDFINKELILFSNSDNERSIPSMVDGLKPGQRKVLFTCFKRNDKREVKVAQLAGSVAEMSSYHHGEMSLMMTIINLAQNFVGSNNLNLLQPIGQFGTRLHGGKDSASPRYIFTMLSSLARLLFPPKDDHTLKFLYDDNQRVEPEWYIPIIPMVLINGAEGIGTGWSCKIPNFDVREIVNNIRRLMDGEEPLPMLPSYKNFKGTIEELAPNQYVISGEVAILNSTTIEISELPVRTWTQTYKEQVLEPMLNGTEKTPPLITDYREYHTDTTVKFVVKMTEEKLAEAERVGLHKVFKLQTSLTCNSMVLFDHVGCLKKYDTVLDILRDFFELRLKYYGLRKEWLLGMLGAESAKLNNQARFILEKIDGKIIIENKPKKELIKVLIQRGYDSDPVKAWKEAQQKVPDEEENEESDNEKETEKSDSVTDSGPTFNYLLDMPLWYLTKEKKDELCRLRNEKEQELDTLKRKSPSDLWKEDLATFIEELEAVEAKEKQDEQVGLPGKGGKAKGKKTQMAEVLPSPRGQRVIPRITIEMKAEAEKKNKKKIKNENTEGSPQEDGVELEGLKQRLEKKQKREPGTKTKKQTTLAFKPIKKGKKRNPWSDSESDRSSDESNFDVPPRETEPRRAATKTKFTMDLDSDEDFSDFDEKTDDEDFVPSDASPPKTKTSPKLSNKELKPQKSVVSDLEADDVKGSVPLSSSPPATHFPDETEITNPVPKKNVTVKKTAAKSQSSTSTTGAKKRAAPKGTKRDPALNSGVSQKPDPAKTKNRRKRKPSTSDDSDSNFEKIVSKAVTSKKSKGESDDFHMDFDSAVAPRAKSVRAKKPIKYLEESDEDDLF

With `CC[C@@]1(O)C(=O)OCc2c1cc1n(c2=O)Cc2cc3ccccc3nc2-1` [CAMPTOTHECIN], the half-maximal inhibitory concentration (IC50) in the assay with MDA-MB-231 is 0.3 µM.

Turning to `c1ccc(-c2cc(-c3ccccn3)c3c(n2)-c2ccccc2OC3)nc1`, the concentration for half-maximal inhibition (IC50) with HL-60 was 0.2 µM; with HCT-15 it was 23.1 µM; in the assay on DU-145, over 50 µM; in the assay on HeLa it was over 50 µM; in the assay on MDA-MB-231 it was 4.7 µM. For the same compound, the values for the inhibition in assay [1] and in assay [2] were 10.7% and 0.6%, respectively.

Regarding `c1ccc(-c2cc(-c3ccsc3)c3c(n2)-c2ccccc2OC3)cc1`, the IC50 with HL-60 was over 50 µM; with HCT-15, over 50 µM; with DU-145, over 50 µM; in the assay with HeLa, over 50 µM; with MDA-MB-231 it was 11.9 µM. The values for the inhibition in assay [1] and in assay [2] were 17.6% and 3.7%, respectively.

In the case of `c1ccc(-c2cc(-c3ccccn3)nc3c2COc2ccccc2-3)cc1`, the IC50 in the assay on HL-60 was 14.5 µM; in the assay with HCT-15, 15.6 µM; in the assay on DU-145 it was 7.6 µM; in the assay on HeLa, 5 µM; with MDA-MB-231 it was 11.1 µM. The inhibition in [1] was 7.2%; in [2], 3.1%.

Regarding `c1ccc(-c2cc(-c3cccnc3)c3c(n2)-c2ccccc2OC3)nc1`, the half-maximal inhibitory concentration (IC50) was over 50 µM with HL-60; 3.3 µM with HCT-15; 4.4 µM in the assay on DU-145; 1.3 µM with HeLa; 7.2 µM in the assay with MDA-MB-231. In addition, the inhibition was determined as 8.7% in assay [1] and 2.6% in [2].

Turning to `c1csc(-c2cc(-c3ccoc3)c3c(n2)-c2ccccc2OC3)c1`, the values for the inhibition in assay [1] and in [2] were 8.4% and 0%, respectively.

On to `c1ccc(-c2cc(-c3ccco3)nc3c2COc2ccccc2-3)nc1`, for which the inhibition in assay [1] amounted to 2%; in assay [2] it was 11.5%.

Consider `COc1cccc2c1C(=O)c1c(O)c3c(c(O)c1C2=O)C[C@@](O)(C(=O)CO)C[C@@H]3O[C@H]1C[C@H](N)[C@H](O)[C@H](C)O1` [DOXORUBICIN], for which, in the assay with MDA-MB-231, the IC50 was 0.4 µM.

In the case of `c1ccc(-c2cc(-c3cccs3)nc3c2COc2ccccc2-3)cc1`, the results for the inhibition in [1] and in assay [2] were 7.5% and 5.5%, respectively.

As to `c1cncc(-c2cc(-c3ccco3)nc3c2COc2ccccc2-3)c1`, the IC50 was determined as 1.8 µM with HL-60; 0.6 µM with HCT-15; 4.6 µM in the assay on DU-145; 2.2 µM in the assay on HeLa; 1.1 µM in the assay with MDA-MB-231. The inhibition came to 5.6% in assay [1], 15.5% in assay [3] and 41.6% in [2].

In the case of `c1ccc(-c2cc(-c3ccoc3)c3c(n2)-c2ccccc2OC3)cc1`, the IC50 in the assay on HL-60 was 6.6 µM; with HCT-15, 31.1 µM; in the assay with DU-145, over 50 µM; with HeLa it was 39.6 µM; in the assay with MDA-MB-231, 10 µM. The inhibition was 10.5% in assay [1] and 1.9% in [2].

Turning to `c1ccc(-c2cc(-c3ccccn3)c3c(n2)-c2ccccc2OC3)cc1`, the half-maximal inhibitory concentration (IC50) with HL-60 was over 50 µM; in the assay with HCT-15 it was 12.1 µM; in the assay with DU-145, 1.9 µM; in the assay on HeLa it was 2.8 µM; in the assay with MDA-MB-231, 1.9 µM. For the same compound, the inhibition turned out to be 8.7% in [1] and 0% in [2].

For the compound `c1ccc(-c2cc(-c3ccsc3)nc3c2COc2ccccc2-3)nc1`, the half-maximal inhibitory concentration (IC50) with HL-60 was over 50 µM; in the assay with HCT-15 it was 8.3 µM; with DU-145, 5 µM; with HeLa, over 50 µM; in the assay with MDA-MB-231 it was 25.8 µM. For the same compound, the inhibition was 3.2% in [4], 25.3% in assay [1] and 3.3% in assay [2].

For the compound `c1ccc(-c2cc(-c3cccs3)c3c(n2)-c2ccccc2OC3)cc1`, the IC50 in the assay with HL-60 was over 50 µM; with HCT-15, 1.2 µM; in the assay on DU-145 it was 2.6 µM; in the assay with HeLa, 16 µM; with MDA-MB-231 it was 3.9 µM. The inhibition in assay [1] was 10.8%; in [2] it was 0%.

As for `c1ccc(-c2cc(-c3cccs3)c3c(n2)-c2ccccc2OC3)nc1`, the half-maximal inhibitory concentration (IC50) is 13.7 µM in the assay with HL-60; 14 µM in the assay with HCT-15; 13.1 µM in the assay with DU-145; 6.2 µM with HeLa; 2.4 µM with MDA-MB-231. The inhibition in assay [1] amounted to 19.4%; in [3] it was 4.1%; in assay [2], 48.2%.

Regarding `c1csc(-c2cc(-c3cccs3)c3c(n2)-c2ccccc2OC3)c1`, the inhibition in assay [1] came to 7.9%; in assay [2], 0.7%.

For the compound `c1ccc(-c2cc(-c3ccccc3)c3c(n2)-c2ccccc2OC3)cc1`, the IC50 in the assay with HL-60 came to 18.8 µM; in the assay on HCT-15, 5.1 µM; with DU-145, 6.9 µM; in the assay on HeLa it was 14.2 µM; with MDA-MB-231 it was 1.8 µM. In addition, the inhibition in assay [1] stood at 15.4%; in assay [2], 0%.

Take `c1coc(-c2cc(-c3cccs3)c3c(n2)-c2ccccc2OC3)c1`: the inhibition turned out to be 6.8% in assay [1] and 0% in assay [2].

With `c1coc(-c2cc(-c3cccs3)nc3c2COc2ccccc2-3)c1`, the inhibition in assay [1] is 14.1%; in [2], 9.2%.

As to `COc1cc([C@@H]2c3cc4c(cc3[C@@H](O[C@@H]3O[C@@H]5CO[C@@H](C)O[C@H]5[C@H](O)[C@H]3O)[C@H]3COC(=O)[C@H]23)OCO4)cc(OC)c1O` [ETOPOSIDE], the inhibition in [4] turned out to be 22.3%. Moreover, in the assay on MDA-MB-231, the half-maximal inhibitory concentration (IC50) was found to be 0.7 µM.

Take `c1ccc(-c2cc(-c3ccco3)c3c(n2)-c2ccccc2OC3)cc1`: the half-inhibitory concentration (IC50) with HL-60 was found to be 7.3 µM; with HCT-15, 12.3 µM; in the assay on DU-145 it was 18.6 µM; in the assay on HeLa, 1.4 µM; in the assay on MDA-MB-231, 11.6 µM. For the same compound, the inhibition in [1] is 11.5%; in [2], 0%.

For `c1ccc(-c2cc(-c3ccco3)c3c(n2)-c2ccccc2OC3)nc1`, the IC50 is 18.6 µM in the assay with HL-60; over 50 µM in the assay with HCT-15; 22.9 µM in the assay on DU-145; over 50 µM in the assay with HeLa; 3.3 µM with MDA-MB-231. The inhibition in assay [1] was 23.4%; in assay [2], 4.4%.

With `c1ccc(-c2cc(-c3ccco3)nc3c2COc2ccccc2-3)cc1`, the IC50 in the assay on HL-60 stood at 1.4 µM; in the assay with HCT-15, 0.4 µM; with DU-145, 0.1 µM; in the assay on HeLa it was 2.3 µM; in the assay with MDA-MB-231, 0.2 µM. The inhibition in [1] was 28.4%; in [2], 4.9%.

For the compound `c1ccc(-c2cc(-c3cccs3)nc3c2COc2ccccc2-3)nc1`, the inhibition came to 8.5% in [1] and 1.8% in [2].

In the case of `c1ccc(-c2cc(-c3cccnc3)c3c(n2)-c2ccccc2OC3)cc1`, the figures for the inhibition in assay [1] and in assay [2] were 14% and 0%, respectively.

In the case of `c1coc(-c2cc(-c3ccco3)c3c(n2)-c2ccccc2OC3)c1`, the IC50 is 3.4 µM with HL-60; 0.6 µM in the assay on HCT-15; 0.9 µM with DU-145; 1.3 µM with HeLa; 0.6 µM with MDA-MB-231. In addition, the inhibition amounted to 11.6% in assay [1], 22.9% in assay [3] and 46.4% in assay [2].
